ChEMBL document CHEMBL1129409, “5-HT1D receptor agonist properties of novel 2-[5-[[(trifluoromethyl)sulfonyl]oxy]indolyl]ethylamines and their use as synthetic intermediates” (J Med Chem, 1996)

Columns and labels:
[1] = Distribution coefficient (LogD) of compound reported; type: physicochemical; settings: octanol/water
How it was run: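 log D calculated with Pallas version 1.2.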

[2] = target: T1, 5-hydroxytryptamine receptor 1D (Homo sapiens, UniProt P28221); test: Displacement of [3H]-5-HT from human 5-hydroxytryptamine 1D receptor alpha expressed in HEK 293 cells; type: cell-based, HEK293
How it was run: (§1)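 HEK 293 microsomal membranes expressing human 5-HT1Dα or 5-HT1Dβ, in 50 mM Tris-HCl buffer with 4 mM CaCl2, 0.1% ascorbic acid, pargyline and leupeptine. [3H]-5-HT (final 0.01-150 nM) incubated with membranes and displacer for 30 min at 25 °C. Glass-fibre filtration, then scintillation counting. Nonspecific binding taken with 10^-5 M 5-HT. Nonlinear least-squares fitting (EBDA/LIGAND); mean ± SEM, n=3.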
Target sequence in this assay (P28221 whole entry): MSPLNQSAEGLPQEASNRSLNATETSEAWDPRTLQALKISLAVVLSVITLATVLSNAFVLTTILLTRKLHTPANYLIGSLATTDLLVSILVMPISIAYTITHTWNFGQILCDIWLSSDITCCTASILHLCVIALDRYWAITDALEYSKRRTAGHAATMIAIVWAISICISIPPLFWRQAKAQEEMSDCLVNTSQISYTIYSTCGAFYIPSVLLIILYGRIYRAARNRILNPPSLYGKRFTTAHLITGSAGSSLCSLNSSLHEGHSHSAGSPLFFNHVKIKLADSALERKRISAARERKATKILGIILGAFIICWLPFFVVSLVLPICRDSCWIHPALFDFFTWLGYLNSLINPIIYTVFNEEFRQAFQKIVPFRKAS

[3] = target: T1, 5-hydroxytryptamine receptor 1D; test: (§2) Compound was tested for binding affinity against cloned human 5-hydroxytryptamine 1D receptor alpha expressed in CHO-K1 cells.; type: cell-based
How it was run: (§3)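 CHO cell membranes expressing cloned human 5-HT1A, 5-HT1Dα or 5-HT1Dβ receptors, or rat D2 receptors (20-60 µg protein). Radioligands: [3H]-8-OH-DPAT (5-HT1A), [3H]-5-HT (5-HT1D), [3H]U-86170 (D2). Buffers at pH 7.4: 50 mM Tris/5 mM MgCl2 (5-HT1A); the same with 0.1% ascorbic acid (5-HT1D); 20 mM HEPES/10 mM MgSO4 (D2). Nonspecific binding defined with lisuride, serotonin and haloperidol respectively. 11 concentrations in duplicate, 1 h at room temperature (5-HT1D protected from light), filtration.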

[4] = target: T1, 5-hydroxytryptamine receptor 1D; test: Compound was tested for binding affinity against human 5-hydroxytryptamine 1D receptor alpha clones expressed in human embryonic kidney (HEK 293) cells line.; type: cell-based, HEK293; how it was run: as §1
Target sequence in this assay (P28221 whole entry): as above

[5] = target: T1, 5-hydroxytryptamine receptor 1D; test: Ratio of receptor binding affinities of 5-hydroxytryptamine 1D receptor alpha vs 5-hydroxytryptamine 1D receptor beta
Target sequence in this assay (P28221 whole entry): as above

[6] = target: T2, 5-hydroxytryptamine receptor 1B (Homo sapiens, UniProt P28222); test: Compound was tested for binding affinity against human 5-hydroxytryptamine 1D receptor beta clones expressed in human embryonic kidney (HEK 293) cells line.; type: cell-based, HEK293; how it was run: as §1
D(2) dopamine receptor = D(2) dopamine receptor (Rattus norvegicus, UniProt P61169); test: Binding affinity for rat dopamine D2 receptor expressed in CHO-K1 cells; type: cell-based; how it was run: as §3
[7] = target: T1, 5-hydroxytryptamine receptor 1D; test: as §2; type: cell-based; remark: listed apart in the source
How it was run: (§4)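 CHO cell membranes expressing cloned human 5-HT1A, 5-HT1Dα or 5-HT1Dβ receptors, or rat D2 receptors (20-60 µg protein). Buffers at pH 7.4: 50 mM Tris/5 mM MgCl2 (5-HT1A); the same with 0.1% ascorbic acid (5-HT1D); 20 mM HEPES/10 mM MgSO4 (D2). Nonspecific binding defined with lisuride, serotonin and haloperidol respectively. 11 concentrations in duplicate, 1 h at room temperature (5-HT1D protected from light), filtration.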
Target sequence in this assay (P28221 whole entry): as above

[8] = target: T3, 5-hydroxytryptamine receptor 1A (Homo sapiens, UniProt P08908); test: Compound was tested for binding affinity against cloned human 5-hydroxytryptamine 1A receptor expressed in CHO-K1 cells.; type: cell-based; how it was run: as §4
T3 sequence (P08908 whole entry): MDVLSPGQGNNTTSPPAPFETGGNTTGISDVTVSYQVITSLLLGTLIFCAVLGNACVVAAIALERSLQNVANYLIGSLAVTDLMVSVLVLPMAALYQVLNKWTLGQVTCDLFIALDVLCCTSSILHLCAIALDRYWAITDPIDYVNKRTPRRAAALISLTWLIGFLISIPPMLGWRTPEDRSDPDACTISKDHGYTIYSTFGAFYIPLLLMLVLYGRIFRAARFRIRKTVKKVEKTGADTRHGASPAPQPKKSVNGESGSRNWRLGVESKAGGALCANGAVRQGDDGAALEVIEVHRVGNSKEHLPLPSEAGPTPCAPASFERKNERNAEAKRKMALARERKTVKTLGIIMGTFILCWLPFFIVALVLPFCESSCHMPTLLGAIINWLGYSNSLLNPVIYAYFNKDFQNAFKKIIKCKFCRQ

[9] = target: T2, 5-hydroxytryptamine receptor 1B; test: Compound was tested for binding affinity against cloned human 5-hydroxytryptamine 1D receptor beta expressed in CHO-K1 cells.; type: cell-based
Cavia porcellus [10] = test: Effect of 50(umol/kg, sc) compound on guinea pig rectal temperature; Hypothermia 0-60 delta degree C; type: functional
How it was run: (§5)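 Male guinea pigs housed individually at least 1 h before testing, groups of five. Compound given sc in 0.25% methylcellulose (equimolar citric acid for free bases), 5 mL/kg. Rectal probe inserted 3-4 cm; temperature read before dosing and at 60 min. Reported as change from the 0 min value, mean ± SEM (n=4-5).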

Cavia porcellus [11] = test: The level of 5-HT (hypothalamus) measured by means of HPCL with electrochemical detection methods at 50(umol/kg, sc); type: functional
How it was run: (§6)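 Male Dunkin-Hartley guinea pigs dosed sc in 0.25% methylcellulose (citric acid added for free bases), 5 mL/kg. Decapitated 60 min after dosing; prefrontal cortex and hypothalamus dissected on ice and stored at -80 °C. 5-HT and 5-HIAA measured by HPLC-electrochemical detection. Expressed as % of vehicle controls, mean ± SEM (n=4-5); ANOVA with Fisher's PLSD.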

Cavia porcellus [12] = test: Effect of 12.5 (umol/kg, sc) compound on guinea pig rectal temperature; Hypothermia 0-60 delta degree C; type: functional; how it was run: as §5
Cavia porcellus [13] = test: The level of 5-HT (prefrontal cortex) measured by means of HPCL with electrochemical detection methods at 50(umol/kg, sc); type: functional; how it was run: as §6
Cavia porcellus [14] = test: The level of 5-HIAA (hypothalamus) measured by means of HPCL with electrochemical detection methods at 50(umol/kg, sc); type: functional; how it was run: as §6
Cavia porcellus [15] = test: The level of 5-HIAA (prefrontal cortex) measured by means of HPCL with electrochemical detection methods at 50(umol/kg, sc); type: functional; how it was run: as §6
[16] = target: T2, 5-hydroxytryptamine receptor 1B; test: Compound was tested for binding affinity against cloned human 5-HT1D beta receptor expressed in CHO-K1 cells.; type: cell-based; how it was run: as §3
Cavia porcellus [17] = test: The level of 5-HIAA (prefrontal cortex) measured by means of HPCL with electrochemical detection methods at 6.250 (umol/kg, sc); type: functional; how it was run: as §6
Cavia porcellus [18] = test: The level of 5-HT (prefrontal cortex) measured by means of HPCL with electrochemical detection methods at 6.250 (umol/kg, sc); type: functional; how it was run: as §6
Cavia porcellus [19] = test: Effect of 6.250 (umol/kg, sc) compound on guinea pig rectal temperature (Hypothermia); type: functional; how it was run: as §5
Cavia porcellus [20] = test: The level of 5-HIAA (hypothalamus) measured by means of HPCL with electrochemical detection methods at 6.250 (umol/kg, sc); type: functional; how it was run: as §6
Cavia porcellus [21] = test: The level of 5-HIAA(prefrontal cortex) measured by means of HPCL with electrochemical detection methods at 12.5 (umol/kg, sc); type: functional; how it was run: as §6
Cavia porcellus [22] = test: The level of 5-HT (hypothalamus) measured by means of HPCL with electrochemical detection methods at 12.5 (umol/kg, sc); type: functional; how it was run: as §6
Cavia porcellus [23] = test: Effect of 50(umol/kg, sc) compound on guinea pig rectal temperature (Hypothermia); type: functional; how it was run: as §5
Rattus norvegicus [24] = test: 5-HTP accumulation in Rat brain accumbens when Reserpine given 24 hr before decapitation & 45 & 30 min before 10 umol/kg test drug; type: functional
How it was run: (§7)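 Rats reserpinized (5 mg/kg ip) 24 h before test compound (10 µmol/kg sc in saline, 1.0 mL/kg). NSD 1015 (100 mg/kg) given 15 min after test compound; decapitation 30 min later. Regions stored at -70 °C, homogenized in TCA, supernatant analysed by HPLC-electrochemical detection. Output is 5-HTP in µg/g wet tissue, mean ± SEM (striatum n=8, others n=4); one-way ANOVA with post hoc t-test.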

Rattus norvegicus [25] = test: 5-HTP accumulation in Rat brain frontal cortex when Reserpine given 24 hr before decapitation & 45 & 30 min before 10 umol/kg test drug; type: functional; how it was run: as §7
Rattus norvegicus [26] = test: 5-HTP accumulation in Rat brain striatum when Reserpine given 24 hr before decapitation & 45 & 30 min before 10 umol/kg test drug; type: functional; how it was run: as §7
Cavia porcellus [27] = test: Effect of 12.5 (umol/kg, sc) compound on guinea pig rectal temperature (Hypothermia); type: functional; how it was run: as §5
Cavia porcellus [28] = test: The level of 5-HT (prefrontal cortex) measured by means of HPCL with electrochemical detection methods at 12.5 (umol/kg, sc); type: functional; how it was run: as §6
Rattus norvegicus [29] = test: 5-HTP accumulation in Rat brain hippocampus when Reserpine given 24 hr before decapitation & 45 & 30 min before 10 umol/kg test drug; type: functional; how it was run: as §7
Cavia porcellus [30] = test: The level of 5-HIAA (hypothalamus) measured by means of HPCL with electrochemical detection methods at 12.5 (umol/kg, sc); type: functional; how it was run: as §6
Cavia porcellus [31] = test: The level of 5-HT (prefrontal cortex) measured by means of HPCL with electrochemical detection methods at 25 (umol/kg, sc); type: functional; how it was run: as §6
Cavia porcellus [32] = test: The level of 5-HIAA (hypothalamus) measured by means of HPCL with electrochemical detection methods at 25 (umol/kg, sc); type: functional; how it was run: as §6
Cavia porcellus [33] = test: Effect of 25 (umol/kg, sc) compound on guinea pig rectal temperature (Hypothermia); type: functional; how it was run: as §5
Cavia porcellus [34] = test: The level of 5-HT (hypothalamus) measured by means of HPCL with electrochemical detection methods at 25 (umol/kg, sc); type: functional; how it was run: as §6
Cavia porcellus [35] = test: The level of 5-HIAA (prefrontal cortex) measured by means of HPCL with electrochemical detection methods at 25 (umol/kg, sc); type: functional; how it was run: as §6

T2 sequence (P28222 whole entry): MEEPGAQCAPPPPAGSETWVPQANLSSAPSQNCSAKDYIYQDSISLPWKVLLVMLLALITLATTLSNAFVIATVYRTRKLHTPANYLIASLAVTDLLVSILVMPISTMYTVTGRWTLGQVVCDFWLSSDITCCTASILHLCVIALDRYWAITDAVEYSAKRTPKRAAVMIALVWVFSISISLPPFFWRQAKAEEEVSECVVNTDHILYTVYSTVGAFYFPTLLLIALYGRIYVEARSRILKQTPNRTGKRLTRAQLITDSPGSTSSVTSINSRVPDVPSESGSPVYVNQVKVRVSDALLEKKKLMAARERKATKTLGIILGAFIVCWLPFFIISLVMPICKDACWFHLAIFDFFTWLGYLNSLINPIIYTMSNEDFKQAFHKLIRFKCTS
D(2) dopamine receptor, sequence (P61169 whole entry): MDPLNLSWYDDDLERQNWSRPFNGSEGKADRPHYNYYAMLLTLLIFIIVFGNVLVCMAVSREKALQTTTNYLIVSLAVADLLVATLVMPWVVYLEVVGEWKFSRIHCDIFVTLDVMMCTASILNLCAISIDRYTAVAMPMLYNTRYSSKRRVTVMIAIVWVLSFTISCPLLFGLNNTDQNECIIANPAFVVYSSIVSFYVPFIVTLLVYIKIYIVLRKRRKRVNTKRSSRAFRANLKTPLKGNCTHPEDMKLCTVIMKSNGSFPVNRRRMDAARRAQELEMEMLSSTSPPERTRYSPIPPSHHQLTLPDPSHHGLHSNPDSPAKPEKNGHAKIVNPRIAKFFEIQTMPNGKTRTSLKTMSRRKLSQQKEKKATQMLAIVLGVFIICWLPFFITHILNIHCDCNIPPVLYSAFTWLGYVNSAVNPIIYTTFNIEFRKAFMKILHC

## CN(C)CCc1c[nH]c2ccc(OCc3ccccc3)cc12
[1]
  logD: 2.28
[2]
  IC50: 25 nM
[3]
  IC50: 76 nM

## CCN(CC)CCc1c[nH]c2ccc(OS(=O)(=O)C(F)(F)F)cc12
[4]
  IC50: 21 nM
[1]
  logD: 1.31
[5]
  Ratio: 14.3
[6]
  IC50: 530 nM
D(2) dopamine receptor
  Ki: 637 nM
[3]
  Ki: 171 nM
[7]
  Ki: 12 nM
[8]
  Ki: 27 nM

## CCN(CC)CCc1c[nH]c2ccc(O)cc12
[1]
  logD: 0.28
[2]
  IC50: 77 nM
[3]
  IC50: 77 nM

## CCCN(CCC)CCc1c[nH]c2ccc(O)cc12
[1]
  logD: 1.24
[2]
  IC50: 820 nM
[3]
  IC50: 820 nM

## COc1ccc(CNC(=O)/C=C/c2ccc3[nH]cc(CCN(C)C)c3c2)cc1
[1]
  logD: 1.71
[9]
  Ki: 0.2 nM
Cavia porcellus [10]
  Others: -2.62
Cavia porcellus [11]
  Others: 121%
Cavia porcellus [12]
  Others: -1.62
Cavia porcellus [13]
  Others: 94%
[7]
  Ki: 0.3 nM
Cavia porcellus [14]
  Others: 49%
[8]
  Ki: 1.3 nM
Cavia porcellus [15]
  Others: 37%

## CCCN(CCC)CCc1c[nH]c2ccc(OS(=O)(=O)C(F)(F)F)cc12
[4]
  IC50: 170 nM
[1]
  logD: 2.21
[5]
  Ratio: 1.3
[6]
  IC50: 660 nM
D(2) dopamine receptor
  Ki: 502 nM
[7]
  Ki: 190 nM
[8]
  Ki: 23 nM
[16]
  Ki: 246 nM

## CCCN(CCC)C1CCc2cccc(O)c2C1 (stereo not drawn) [8-OH-DPAT]
Cavia porcellus [17]
  Others: 34%
Cavia porcellus [18]
  Others: 126%
Cavia porcellus [19]
  Others: 0.22
Cavia porcellus [20]
  Others: 37%

## CCCN(CCC)CCc1c[nH]c2ccc(OCc3ccccc3)cc12
[1]
  logD: 3.08
[2]
  IC50: 470 nM
[3]
  IC50: 470 nM

## CCN(CC)CCc1c[nH]c2ccc(OCc3ccccc3)cc12
[1]
  logD: 2.18
[2]
  IC50: 110 nM
[3]
  IC50: 110 nM

## CN(C)CCc1c[nH]c2ccc(OS(=O)(=O)C(F)(F)F)cc12
Cavia porcellus [21]
  Others: 59%
Cavia porcellus [22]
  Others: 97%
[4]
  IC50: 8.4 nM
[1]
  logD: 1.41
[5]
  Ratio: 10
Cavia porcellus [23]
  Others: -1.72
[9]
  Ki: 32 nM
[6]
  IC50: 98 nM
Cavia porcellus [11]
  Others: 123%
Rattus norvegicus [24]
  5-HTP accumulation: 0.4 µg/g
  Accumulation: 81.6%
Rattus norvegicus [25]
  5-HTP accumulation: 0.37 µg/g
  Accumulation: 78.8%
Rattus norvegicus [26]
  5-HTP accumulation: 0.28 µg/g
  Accumulation: 75.7%
Cavia porcellus [13]
  Others: 129%
D(2) dopamine receptor
  Ki: 538 nM
Cavia porcellus [27]
  Others: -1.7
[7]
  Ki: 3.2 nM
Cavia porcellus [28]
  Others: 104%
Rattus norvegicus [29]
  5-HTP accumulation: 0.28 µg/g
  Accumulation: 100%
Cavia porcellus [14]
  Others: 54%
Cavia porcellus [30]
  Others: 66%
[8]
  Ki: 40 nM
Cavia porcellus [15]
  Others: 46%

## NCCc1c[nH]c2ccc(OS(=O)(=O)C(F)(F)F)cc12
[1]
  logD: -0.24
[5]
  Ratio: 5
[9]
  Ki: 14 nM
D(2) dopamine receptor
  Ki: 658 nM
[7]
  Ki: 2.8 nM
[8]
  Ki: 18 nM

## CNS(=O)(=O)Cc1ccc2[nH]cc(CCN(C)C)c2c1
Cavia porcellus [31]
  Others: 119%
Cavia porcellus [32]
  Others: 133%
Cavia porcellus [33]
  Others: -0.14
Cavia porcellus [34]
  Others: 122%
D(2) dopamine receptor
  Ki: > 218 nM
Cavia porcellus [35]
  Others: 129%
